In ChEMBL document CHEMBL3286094, “Synthesis and biological evaluation of novel bisbenzimidazoles as Escherichia coli topoisomerase IA inhibitors and potential antibacterial agents” (J Med Chem, 2014):
pIC50: −log10 of the molar value. Converted amounts (≈) assume the structure as drawn.

Assays:
[1] = Inhibition of Escherichia coli DNA topoisomerase-1A using supercoiled pHOT1 plasmid DNA as substrate assessed as inhibition of DNA relaxation after 30 mins by agarose gel electrophoresis
How it was run: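 Supercoiled plasmid DNA incubated with E. coli Topo IA in the presence of compound at […]. Relaxation products were resolved by electrophoresis on 1% agarose gel.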

Escherichia coli [2] = assay: Antibacterial activity against Escherichia coli DH5[alpha] assessed as growth inhibition after 18 to 24 hrs by broth microdilution method; assay type: functional
Escherichia coli [3] = assay: Bactericidal activity against Escherichia coli ATCC 25922 by agar plating method; assay type: functional
Escherichia coli [4] = assay: Antibacterial activity against Escherichia coli ATCC 25922 assessed as growth inhibition after 18 to 24 hrs by broth microdilution method; assay type: functional
Escherichia coli [5] = assay: Bactericidal activity against Escherichia coli DH5[alpha] by agar plating method; assay type: functional

| Compound | pIC50 [1] | MIC50 (Escherichia coli [2]) [µg/mL] | MIC90 (Escherichia coli [2]) [µg/mL] | MBC (Escherichia coli [3]) [µg/mL] | MIC50 (Escherichia coli [4]) [µg/mL] | MIC90 (Escherichia coli [4]) [µg/mL] | MBC (Escherichia coli [5]) [µg/mL] |
| --- | --- | --- | --- | --- | --- | --- | --- |
| CCOc1ccc(-c2nc3ccc(-c4nc5ccc(N6CCN(CCNC(=O)C(F)(F)F)CC6)cc5[nH]4)cc3[nH]2)cc1 | 4.29 | 16 (≈ 27.7 µM) | 22.5 (≈ 39 µM) | 32 (≈ 55.4 µM) | 10.4 (≈ 18 µM) | 20.8 (≈ 36 µM) | 32 (≈ 55.4 µM) |
| COc1ccc(-c2nc3ccc(-c4nc5ccc(N6CCN(CCN(C)C)CC6)cc5[nH]4)cc3[nH]2)cc1OC | 5.52 | 128 (≈ 244 µM) | – | – | 128 (≈ 244 µM) | – | – |
| O=C(NCCN1CCN(c2ccc3nc(-c4ccc5nc(-c6ccc(O)cc6)[nH]c5c4)[nH]c3c2)CC1)C(F)(F)F | 4.34 | > 128 | – | – | > 128 | – | – |
| COc1ccc(-c2nc3ccc(-c4nc5ccc(N6CCN(c7ccc(N)cc7)CC6)cc5[nH]4)cc3[nH]2)cc1OC | 4.69 | > 128 | – | – | > 128 | – | – |
| COc1ccc(-c2nc3ccc(-c4nc5ccc(N6CCN(c7ccccc7)CC6)cc5[nH]4)cc3[nH]2)cc1OC | 5.42 | > 128 | – | – | > 128 | – | – |
| Oc1ccc(-c2nc3ccc(-c4nc5ccc(N6CCN(c7ccccc7)CC6)cc5[nH]4)cc3[nH]2)cc1 | 4.22 | > 128 | – | – | > 128 | – | – |
| Oc1ccc(-c2nc3ccc(-c4nc5ccc(N6CCN(c7ccncc7)CC6)cc5[nH]4)cc3[nH]2)cc1 | < 4.30 | > 128 | – | – | > 128 | – | – |
| N#Cc1ccccc1N1CCN(c2ccc3nc(-c4ccc5nc(-c6ccc(O)cc6)[nH]c5c4)[nH]c3c2)CC1 | 4.69 | > 128 | – | – | > 128 | – | – |
| CCN1CCN(c2ccc3nc(-c4ccc5nc(-c6ccc(OC)c(OC)c6)[nH]c5c4)[nH]c3c2)CC1 | 4.91 | – | – | 32 (≈ 66.3 µM) | 16 (≈ 33.2 µM) | 14.8 (≈ 30.7 µM) | 16 (≈ 33.2 µM) |
| CN(C)CCN1CCN(c2ccc3nc(-c4ccc5nc(-c6ccc(O)cc6)[nH]c5c4)[nH]c3c2)CC1 | 5.10 | 64 (≈ 133 µM) | – | – | > 128 | – | – |
| COc1ccc(-c2nc3ccc(-c4nc5ccc(N6CCN(c7ccc(F)cc7)CC6)cc5[nH]4)cc3[nH]2)cc1OC | < 4.30 | > 128 | – | – | > 128 | – | – |
| CCN1CCN(c2ccc3nc(-c4ccc5nc(-c6ccc(O)cc6)[nH]c5c4)[nH]c3c2)CC1 | 5.24 | 64 (≈ 146 µM) | 121 (≈ 276 µM) | – | > 128 | – | 128 (≈ 292 µM) |
| CCOc1ccc(-c2nc3ccc(-c4nc5ccc(N6CCN(c7ccncc7)CC6)cc5[nH]4)cc3[nH]2)cc1 | < 4.30 | > 128 | – | – | > 128 | – | – |
| Nc1ccc(N2CCN(c3ccc4nc(-c5ccc6nc(-c7ccc(O)cc7)[nH]c6c5)[nH]c4c3)CC2)cc1 | 5.33 | 128 (≈ 255 µM) | – | – | > 128 | – | – |
| Oc1ccc(-c2nc3ccc(-c4nc5ccc(N6CCN(c7ncccn7)CC6)cc5[nH]4)cc3[nH]2)cc1 | < 4.30 | > 128 | – | – | > 128 | – | – |
| COc1ccc(-c2nc3ccc(-c4nc5ccc(N6CCN(c7ccccc7C#N)CC6)cc5[nH]4)cc3[nH]2)cc1OC | 5.42 | > 128 | – | – | > 128 | – | – |
| Oc1ccc(-c2nc3ccc(-c4nc5ccc(N6CCN(c7ccc(F)cc7)CC6)cc5[nH]4)cc3[nH]2)cc1 | 4.69 | > 128 | – | – | > 128 | – | – |
| CCCN1CCN(c2ccc3nc(-c4ccc5nc(-c6ccc(O)cc6)[nH]c5c4)[nH]c3c2)CC1 | 4.68 | > 128 | – | – | > 128 | – | – |
